Experiments:
[1] = Selectivity index, ratio of IC50 for mouse HDAC6 to IC50 for human HDAC1
In short: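 Ratio of HDAC6 IC50 to HDAC1 IC50. Both enzymes were FLAG-immunopurified from transfected 293T cells: human HDAC1 and mouse HDAC6. Each was assayed on Ac-KGLGK(Ac)-MCA with 100 µM DTT at 37 °C for 30 min, developed with trypsin, and AMC read by fluorescence. IC50s are means of ≥3 curves.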

SF-268 = assay: Cytotoxicity against human SF268 cells by SRB assay; type: functional
In short: (§1)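 Tested at the Japanese Foundation for Cancer Research panel of 39 human cancer cell lines. Five concentrations per compound, spanning 10^-10 to 10^-6 M or 10^-8 to 10^-4 M. Growth measured by sulforhodamine B colorimetry. GI50 is the concentration giving 50% growth inhibition relative to control.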

U-251 = assay: Cytotoxicity against human U251 cells by SRB assay; type: functional; in short: as §1
MDA-MB-231 = assay: Cytotoxicity against human MDA-MB-231 cells by SRB assay; type: functional; in short: as §1
[2] = Cytotoxicity against human HBC5 cells by SRB assay; type: functional; in short: as §1
MCF7 = assay: Cytotoxicity against human MCF7 cells by SRB assay; type: functional; in short: as §1
[3] = Cytotoxicity against human BSY1 cells by SRB assay; type: functional; conditions: BSY-1; in short: as §1
[4] = Cytotoxicity against human HBC4 cells by SRB assay; type: functional; in short: as §1
Histone deacetylase 1 [5] = molecular target: T1, Histone deacetylase 1 (Homo sapiens, UniProt Q13547); assay: Ratio of FK228 IC50 to compound IC50 for human HDAC1 expressed in human 293T cells; type: cell-based
T1 sequence (Q13547 whole entry): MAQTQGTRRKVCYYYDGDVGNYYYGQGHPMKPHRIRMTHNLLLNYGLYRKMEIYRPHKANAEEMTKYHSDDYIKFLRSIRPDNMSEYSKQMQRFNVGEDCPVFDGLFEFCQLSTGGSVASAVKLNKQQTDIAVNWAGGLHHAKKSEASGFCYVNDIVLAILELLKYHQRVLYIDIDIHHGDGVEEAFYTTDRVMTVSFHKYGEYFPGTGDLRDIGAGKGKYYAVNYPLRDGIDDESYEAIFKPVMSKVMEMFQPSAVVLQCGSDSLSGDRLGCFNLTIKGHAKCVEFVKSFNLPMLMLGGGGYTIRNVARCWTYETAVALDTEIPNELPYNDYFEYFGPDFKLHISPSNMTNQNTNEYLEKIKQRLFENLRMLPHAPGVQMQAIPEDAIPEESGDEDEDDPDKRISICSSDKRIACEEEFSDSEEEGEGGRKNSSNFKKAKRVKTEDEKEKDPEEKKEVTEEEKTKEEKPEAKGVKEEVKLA
In short: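 FLAG-tagged human HDAC1 was expressed transiently in 293T cells (pcDNA3-HDAC1), immunoprecipitated with anti-FLAG M2 and eluted with FLAG peptide. Enzyme was incubated with 2 mM stock Ac-KGLGK(Ac)-MCA in 20 mM Tris-HCl pH 8.0, 150 mM NaCl, 10% glycerol, 100 μM DTT, for 30 min at 37 °C. Trypsin then released AMC, read by fluorescence. IC50 is the mean of ≥3 dose-response curves; FK228 reference run alongside.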

[6] = molecular target: T2, Protein deacetylase HDAC6 (Mus musculus, UniProt Q9Z2V5); assay: Inhibition of mouse HDAC6 expressed in human 293T cells using Ac-KGLGK(Ac)-MCA as substrate after 30 mins by fluorescence assay; type: cell-based
T2 sequence (Q9Z2V5 whole entry): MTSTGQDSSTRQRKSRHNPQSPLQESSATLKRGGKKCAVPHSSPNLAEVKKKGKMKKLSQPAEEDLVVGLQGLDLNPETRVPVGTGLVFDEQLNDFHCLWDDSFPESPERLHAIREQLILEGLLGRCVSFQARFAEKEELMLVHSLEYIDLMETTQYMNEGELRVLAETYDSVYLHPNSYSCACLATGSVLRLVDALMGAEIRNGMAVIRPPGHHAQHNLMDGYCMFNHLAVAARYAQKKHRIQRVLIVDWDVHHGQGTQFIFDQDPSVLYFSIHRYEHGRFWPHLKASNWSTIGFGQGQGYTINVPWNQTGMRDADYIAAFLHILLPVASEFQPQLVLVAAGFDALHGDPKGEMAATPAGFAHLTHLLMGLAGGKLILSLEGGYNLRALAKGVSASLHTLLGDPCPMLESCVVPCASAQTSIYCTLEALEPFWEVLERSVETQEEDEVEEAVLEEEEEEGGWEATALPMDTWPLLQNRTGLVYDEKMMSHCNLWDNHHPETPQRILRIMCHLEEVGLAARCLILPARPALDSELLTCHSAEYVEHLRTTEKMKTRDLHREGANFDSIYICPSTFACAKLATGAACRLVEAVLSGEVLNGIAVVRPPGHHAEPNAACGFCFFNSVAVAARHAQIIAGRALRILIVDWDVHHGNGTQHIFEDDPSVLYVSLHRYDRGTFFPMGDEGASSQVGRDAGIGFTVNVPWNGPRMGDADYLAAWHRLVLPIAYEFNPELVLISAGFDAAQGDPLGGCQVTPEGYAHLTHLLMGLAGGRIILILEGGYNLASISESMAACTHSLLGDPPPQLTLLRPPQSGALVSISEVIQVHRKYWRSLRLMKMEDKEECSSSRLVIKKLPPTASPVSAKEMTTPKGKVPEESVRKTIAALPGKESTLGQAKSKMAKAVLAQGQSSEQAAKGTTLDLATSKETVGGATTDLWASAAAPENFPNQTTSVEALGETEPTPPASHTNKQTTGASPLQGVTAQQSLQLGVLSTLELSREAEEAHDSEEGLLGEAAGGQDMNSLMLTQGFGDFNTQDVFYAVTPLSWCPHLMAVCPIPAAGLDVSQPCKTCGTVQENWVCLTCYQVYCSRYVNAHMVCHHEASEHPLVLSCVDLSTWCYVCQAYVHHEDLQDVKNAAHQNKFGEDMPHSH

Histone deacetylase 1 [7] = molecular target: T1, Histone deacetylase 1; assay: Inhibition of human HDAC1 expressed in human 293T cells using Ac-KGLGK(Ac)-MCA as substrate after 30 mins by fluorescence assay
PC-3 = assay: Cytotoxicity against human PC3 cells by SRB assay; type: functional; in short: as §1
DU-145 = assay: Cytotoxicity against human DU145 cells by SRB assay; type: functional; in short: as §1
[8] = Cytotoxicity against human MKN45 cells by SRB assay; type: functional; conditions: MKN-45; in short: as §1
[9] = Cytotoxicity against human MKN74 cells by SRB assay; type: functional; conditions: MKN-74; in short: as §1
[10] = Cytotoxicity against human MKN7 cells by SRB assay; type: functional; conditions: MKN-7; in short: as §1
[11] = Cytotoxicity against human MKN28 cells by SRB assay; type: functional; conditions: MKN-28; in short: as §1
[12] = Cytotoxicity against human MKN1 cells by SRB assay; type: functional; conditions: MKN-1; in short: as §1
St-4 = assay: Cytotoxicity against human St-4 cells by SRB assay; type: functional; in short: as §1
ACHN = assay: Cytotoxicity against human ACHN cells by SRB assay; type: functional; in short: as §1
[13] = Cytotoxicity against human RXF631L cells by SRB assay; type: functional; conditions: RXF 631; in short: as §1
SK-OV-3 = assay: Cytotoxicity against human SKOV3 cells by SRB assay; type: functional; in short: as §1
OVCAR-8 = assay: Cytotoxicity against human OVCAR8 cells by SRB assay; type: functional; in short: as §1
[14] = Cytotoxicity against human OVCAR5 cells by SRB assay; type: functional; conditions: OVCAR-5; in short: as §1
[15] = Cytotoxicity against human OVCAR4 cells by SRB assay; type: functional; conditions: OVCAR-4; in short: as §1
OVCAR-3 = assay: Cytotoxicity against human OVCAR3 cells by SRB assay; type: functional; in short: as §1
LOX IMVI = assay: Cytotoxicity against human LOXIMVI cells by SRB assay; type: functional; in short: as §1
[16] = Cytotoxicity against human DMS273 cells by SRB assay; type: functional; conditions: DMS-273; in short: as §1
[17] = Cytotoxicity against human DMS114 cells by SRB assay; type: functional; conditions: DMS-114; in short: as §1
NCI-H460 = assay: Cytotoxicity against human NCI-H460 cells by SRB assay; type: functional; in short: as §1
A549 = assay: Cytotoxicity against human A549 cells by SRB assay; type: functional; in short: as §1
NCI-H226 = assay: Cytotoxicity against human NCI-H226 cells by SRB assay; type: functional; in short: as §1
NCI-H522 = assay: Cytotoxicity against human NCI-H522 cells by SRB assay; type: functional; in short: as §1
NCI-H23 = assay: Cytotoxicity against human NCI-H23 cells by SRB assay; type: functional; in short: as §1
HCT-116 = assay: Cytotoxicity against human HCT116 cells by SRB assay; type: functional; in short: as §1
HCT-15 = assay: Cytotoxicity against human HCT15 cells by SRB assay; type: functional; in short: as §1
HT-29 = assay: Cytotoxicity against human HT-29 cells by SRB assay; type: functional; in short: as §1
KM12 = assay: Cytotoxicity against human KM12 cells by SRB assay; type: functional; in short: as §1
[18] = Cytotoxicity against human SNB78 cells by SRB assay; type: functional; conditions: SNB-78; in short: as §1
HCC 2998 = assay: Cytotoxicity against human HCC2998 cells by SRB assay; type: functional; in short: as §1
SNB-75 = assay: Cytotoxicity against human SNB75 cells by SRB assay; type: functional; in short: as §1
SF-295 = assay: Cytotoxicity against human SF295 cells by SRB assay; type: functional; in short: as §1
SF-539 = assay: Cytotoxicity against human SF539 cells by SRB assay; type: functional; in short: as §1

**Q.** With `CCC(C)[C@H]1NC(=O)[C@H]2CSSCC/C=C/[C@H](CC(=O)N[C@H](C)C(=O)N2)OC(=O)C[C@@H]1O` (some centres undefined) as the molecule, how does the Ratio IC50 [1] read?
**A.** Its Ratio IC50 is 636.

**Q.** Which GI50 (SF-268) does the source give for `CC[C@H](C)[C@H]1NC(=O)[C@H]2CSSCC/C=C/[C@H](CC(=O)N[C@H](CCSC)C(=O)N2)OC(=O)C[C@@H]1O` [THAILANDEPSIN A] here?
**A.** Its GI50 is 4.1 nM.

**Q.** And the GI50 (U-251)?
**A.** Its GI50 is 4.4 nM.

**Q.** What about the GI50 (MDA-MB-231) of the same molecule?
**A.** Its GI50 is 2.6 nM.

**Q.** What about the GI50 [2] of the same molecule?
**A.** Its GI50 is 2.3 nM.

**Q.** What about the GI50 (MCF7) of the same molecule?
**A.** Its GI50 is 2.8 nM.

**Q.** And the GI50 [3]?
**A.** Its GI50 is 5 nM.

**Q.** What about the GI50 [4] of the same molecule?
**A.** Its GI50 is 3.8 nM.

**Q.** What about the Ratio IC50 (Histone deacetylase 1 [5]) of the same molecule?
**A.** Its Ratio IC50 is 3.

**Q.** What about the Ratio IC50 [1] of the same molecule?
**A.** The Ratio IC50 was 992.

**Q.** What about the IC50 [6] of the same molecule?
**A.** The IC50 was 992 nM.

**Q.** What about the IC50 (Histone deacetylase 1 [7]) of the same molecule?
**A.** The IC50 was 1 nM.

**Q.** What about the GI50 (PC-3) of the same molecule?
**A.** The GI50 was 8.3 nM.

**Q.** And the GI50 (DU-145)?
**A.** The GI50 was 3.1 nM.

**Q.** What about the GI50 [8] of the same molecule?
**A.** The GI50 was 14 nM.

**Q.** And the GI50 [9]?
**A.** The GI50 was 2.9 nM.

**Q.** And the GI50 [10]?
**A.** Its GI50 is 10 nM.

**Q.** And the GI50 [11]?
**A.** Its GI50 is 16 nM.

**Q.** And the GI50 [12]?
**A.** Its GI50 is 2.5 nM.

**Q.** What about the GI50 (St-4) of the same molecule?
**A.** The GI50 was 1.1 nM.

**Q.** What about the GI50 (ACHN) of the same molecule?
**A.** The GI50 was 6.6 nM.

**Q.** And the GI50 [13]?
**A.** Its GI50 is 2.3 nM.

**Q.** And the GI50 (SK-OV-3)?
**A.** The GI50 was 1.9 nM.

**Q.** And the GI50 (OVCAR-8)?
**A.** Its GI50 is 0.72 nM.

**Q.** What about the GI50 [14] of the same molecule?
**A.** Its GI50 is 1.6 nM.

**Q.** What about the GI50 [15] of the same molecule?
**A.** Its GI50 is 5 nM.

**Q.** What about the GI50 (OVCAR-3) of the same molecule?
**A.** The GI50 was 2.8 nM.

**Q.** What about the GI50 (LOX IMVI) of the same molecule?
**A.** Its GI50 is 2.5 nM.

**Q.** What about the GI50 [16] of the same molecule?
**A.** The GI50 was 2.7 nM.

**Q.** And the GI50 [17]?
**A.** The GI50 was 3.2 nM.

**Q.** What about the GI50 (NCI-H460) of the same molecule?
**A.** Its GI50 is 0.53 nM.

**Q.** And the GI50 (A549)?
**A.** The GI50 was 0.85 nM.

**Q.** And the GI50 (NCI-H226)?
**A.** Its GI50 is 2.7 nM.

**Q.** What about the GI50 (NCI-H522) of the same molecule?
**A.** The GI50 was 0.42 nM.

**Q.** What about the GI50 (NCI-H23) of the same molecule?
**A.** The GI50 was 3.3 nM.

**Q.** And the GI50 (HCT-116)?
**A.** Its GI50 is 0.51 nM.

**Q.** And the GI50 (HCT-15)?
**A.** The GI50 was 100 nM.

**Q.** And the GI50 (HT-29)?
**A.** Its GI50 is 0.74 nM.

**Q.** And the GI50 (KM12)?
**A.** The GI50 was 3.6 nM.

**Q.** What about the GI50 [18] of the same molecule?
**A.** The GI50 was 11 nM.

**Q.** And the GI50 (HCC 2998)?
**A.** The GI50 was 2.6 nM.

**Q.** And the GI50 (SNB-75)?
**A.** The GI50 was 1.4 nM.

**Q.** And the GI50 (SF-295)?
**A.** Its GI50 is 2.3 nM.

**Q.** And the GI50 (SF-539)?
**A.** The GI50 was 0.7 nM.
